TRPC6 inh: blocks the mouse TRPC6 cation channel. B-score at 10 µM. 1.1% of 310,000 active. HEK293-TRPC6, membrane potential dye, ACh-evoked depolarization; stronger effect = lower value;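 active means B-score under library mean minus 3 SD, initial fluorescence not abnormally high, positive integrated signal ratio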;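 further: B-score derived from integrated fluorescence ratio over the kinetic read; more negative B-score means stronger inhibition of depolarization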
Target sequence (Q61143 whole entry, looked up): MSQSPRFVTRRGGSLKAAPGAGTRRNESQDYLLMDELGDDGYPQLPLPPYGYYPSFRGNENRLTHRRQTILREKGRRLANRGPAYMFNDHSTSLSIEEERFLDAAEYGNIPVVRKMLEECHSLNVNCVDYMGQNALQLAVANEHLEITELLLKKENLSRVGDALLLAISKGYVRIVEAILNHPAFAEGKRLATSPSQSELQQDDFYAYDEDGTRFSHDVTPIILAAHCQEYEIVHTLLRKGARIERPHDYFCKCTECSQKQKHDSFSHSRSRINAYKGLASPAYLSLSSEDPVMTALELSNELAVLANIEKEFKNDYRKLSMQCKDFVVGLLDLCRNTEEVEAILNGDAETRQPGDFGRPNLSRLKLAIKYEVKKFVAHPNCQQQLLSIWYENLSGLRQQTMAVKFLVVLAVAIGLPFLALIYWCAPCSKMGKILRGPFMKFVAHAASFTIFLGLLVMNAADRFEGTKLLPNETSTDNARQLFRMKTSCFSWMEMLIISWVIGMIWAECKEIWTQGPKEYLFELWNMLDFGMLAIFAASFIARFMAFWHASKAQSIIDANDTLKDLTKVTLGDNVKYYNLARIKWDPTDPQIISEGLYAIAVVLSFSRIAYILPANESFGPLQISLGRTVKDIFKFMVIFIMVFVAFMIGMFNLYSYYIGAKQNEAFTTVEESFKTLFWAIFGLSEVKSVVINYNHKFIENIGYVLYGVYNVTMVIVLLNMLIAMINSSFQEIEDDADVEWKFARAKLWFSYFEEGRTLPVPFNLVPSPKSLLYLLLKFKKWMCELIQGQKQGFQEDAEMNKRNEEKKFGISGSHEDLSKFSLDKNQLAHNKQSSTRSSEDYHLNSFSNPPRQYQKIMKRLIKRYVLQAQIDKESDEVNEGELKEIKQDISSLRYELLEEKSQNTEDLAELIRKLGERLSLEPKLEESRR
TRPC4 block: inhibitors of mouse TRPC4 channel; B-score at 10 µM; Q9QUQ5; 0.39% of 300,000 active; HEK293 TRPC4beta/mu-opioid, DAMGO-evoked Fluo4 calcium flux; stronger effect = lower value;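 active means B-score over 3 SD under the library average, no early fluorescence shift, positive overall ratio signal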
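Signal: kinetic Fluo4 fluorescence imaging of calcium influx. Material: stable TRPC4beta/mu-opioid receptor HEK293 cells. Probe or stimulus: DAMGO in two steps, submaximal then maximal.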
TRPC6 act: activates the mouse TRPC6 cation channel; Q61143; HEK293-TRPC6 membrane potential dye fluorescence; stronger effect = higher value; B-score at 10 µM; 0.13% of 310,000 active;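 active means B-score of the integrated fluorescence ratio above library mean plus 3 SD, and starting fluorescence ratio within library mean plus 5 SD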;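 further: higher score means more depolarization so channel activation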
TRPC4 potent: allosteric potentiators of mouse TRPC4 channel. Q9QUQ5. HEK293 TRPC4beta/mu-opioid, DAMGO EC20, Fluo-4 Ca2+ flux; stronger effect = higher value. B-score at 10 µM. 0.42% of 310,000 active. AID 2227;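 active means B-score of calcium response area above 5 SD of library B-scores, with initial fluorescence ratio within 5 SD of library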;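 further: B-score of integrated fluorescence ratio over time as area under calcium response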
TRPC4 agonist: TRPC4 (mouse) channel activation | Q9QUQ5 | HEK293 TRPC4beta/mu-opioid, Fluo4 calcium fluorescence; stronger effect = higher value | B-score at 10 µM | 0.49% of 310,000 active | AID 2237;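 active means B-score above 5 SD of library B-scores, and initial fluorescence ratio not above library mean plus 5 SD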;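 further: positive B-score marks a calcium rise read as TRPC4 activation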
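Assay system: HEK293 cells stably co-expressing mouse TRPC4beta and mu-opioid receptor / Timing: Fluo4 dye loading 45 min at room temperature, 110 s recording / Signal: Fluo4 calcium-sensitive dye fluorescence, kinetic, 1 Hz baseline / Read-out: integrated baseline-normalised fluorescence ratio, converted to per-well B score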
TRPC4 spec 2: second check of whether TRPC6 inhibitors also affect mouse TRPC4; shares compounds with TRPC6 inh; HEK293 TRPC4/MOR, membrane potential dye fluorescence; channel activated by saturating DAMGO dose; inhibition, % at 10 µM; 42% of 920 active;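 active means compounds whose fluorescence signal differed from control wells by over 3 SD, either direction, in both duplicate plates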
TRPC4 spec: selectivity of TRPC6 inhibitors: effect on mouse TRPC4 | 61% of 920 active | shares compounds with TRPC6 inh | HEK293 TRPC4/mu-opioid, membrane potential fluorescence | AID 2777 | activity change, negative = inhibition, % at 10 µM;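 active means rise or fall in signal beyond 3 SD of buffer-only wells in both replicate plates, either sign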;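 further: integrated kinetic ratio of fluorescence range over baseline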
HEK293 MPD ctr 2-1: second check of TRPC6 inhibitor effects in parental HEK293 cells. shares compounds with TRPC6 inh. parental HEK293 membrane potential dye fluorescence; maximal acetylcholine challenge after compound addition. signal change vs control, % at 10 µM. 31% of 920 active. AID 2779;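 active means membrane potential signal moving either way by over 3 SD of the maximum-effect control, in both duplicate plates, meaning non-specific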
HEK293 MPD ctr-1: parental HEK293 nonspecific activity of TRPC6 inhibitors; shares compounds with TRPC6 inh; parental HEK293 membrane potential dye fluorescence; membrane potential signal change, % at 10 µM; 60% of 920 active; AID 2780;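 active means membrane potential signal shifting up or down by more than 3 SD of buffer-only wells, on both duplicate plates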
HEK293 MPD ctr-2: parental HEK293 nonspecific activity of TRPC6 modulators; shares compounds with TRPC6 inh; membrane potential dye fluorescence; membrane potential signal change, % at 10 µM; 51% of 2,400 active; AID 488924;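 active means membrane potential signal moves up or down beyond 5 SD from buffer-only wells, on both duplicate plates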
HEK293 MPD ctr 2-2: second check of TRPC6 modulator effects in parental HEK293 cells; 14% of 2,400 active; AID 488926; shares compounds with TRPC6 inh; inhibition, % at 10 µM; membrane potential dye fluorescence; after compound, maximal acetylcholine stimulation;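 active means membrane potential signal drops by more than 5 SD from the mean control signal, in both duplicate plates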;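 further: plate controls were acetylcholine ECmax control wells for no effect and buffer only wells for full effect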
TRPC4 ctr mod: tests whether TRPC6 modulators also affect mouse TRPC4; HEK293 TRPC4/mu-opioid, membrane potential fluorescence; 69% of 2,400 active; percent change from control (negative = decrease, positive = increase), % at 10 µM; shares compounds with TRPC6 inh; AID 488927;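 active means membrane potential signal moved up or down beyond 5 SD of buffer control wells, in both duplicate plates, actives on both sides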;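 further: plate controls were assay buffer wells for no effect and DAMGO maximal-effect wells for full effect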
TRPC4 ctr inh 2: second check of whether TRPC6 modulators also affect mouse TRPC4 | AID 488928 | shares compounds with TRPC6 inh | 55% of 2,400 active | inhibition, % at 10 µM | HEK293 TRPC4/mu-opioid, membrane potential dye fluorescence; stimulated with maximal-effect DAMGO;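 active means drop in membrane potential signal beyond 5 SD of the control wells in both duplicate plates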;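 further: TRPC4 counter screen for TRPC6 hits run under conditions tuned for TRPC6 not TRPC4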
TRPC6 inh conf: mouse TRPC6 inhibitor confirmation; HEK293-TRPC6, membrane potential dye, ACh-evoked depolarization; 43% of 3,300 active; shares compounds with TRPC6 inh; inhibition, % at 10 µM;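 active means fluorescence ratio falls more than 5 SD below the full-stimulation control mean, in both duplicate runs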;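 further: integrated fluorescence ratio of peak minus minimum over baseline after agonist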
TRPC6 act confirm: confirmation of mouse TRPC6 activators; 11% of 2,800 active; shares compounds with TRPC6 inh; AID 488961; activation, % at 10 µM; HEK293-TRPC6 membrane potential dye fluorescence, FDSS;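 active means ratio signal rise beyond 5 SD above unstimulated control wells' mean, seen in both duplicate runs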;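 further: plate controls were buffer EC0 wells for no effect and acetylcholine ECmax response for full effect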
* hit, by the source's call; i = inactive; x = no result shown. In the library only some 2.3% were active in any assay of this set; here they are far more common.

SMILES	TRPC6 inh	TRPC4 block	TRPC6 act	TRPC4 potent	TRPC4 agonist	HEK293 MPD ctr-2	HEK293 MPD ctr 2-2	TRPC4 ctr mod	TRPC4 ctr inh 2	TRPC6 inh conf	TRPC6 act confirm	others
c1cnc2ccc(C(c3nnnn3C3CCCCC3)N3CCCCC3)cc2c1 (stereo not given)	-5.9*	i	i	i	i	149%*	i	35%*	30%*	54%*	x
Cc1c(C)n(-c2ccccc2)c2ncnc(NCCCN(C)C)c12	i	i	i	i	i	x	x	x	x	x	x
CCOC(=O)c1c(N=CN(C)C)c2cc([N+](=O)[O-])cnc2n1C	-5.7*	i	i	i	i	-146%*	i	-23%*	44%*	54%*	i
COc1ccc(-n2c(-c3ccccc3)c[n+]3c2CCC3)cc1	-5.4*	i	i	i	i	-104%*	i	-18%*	i	40%*	i
Cc1cccc(OCC(O)Cn2c(N3CCCCC3)nc3c2c(=O)n(C)c(=O)n3C)c1 (stereo not given)	-6.1*	i	i	i	i	i	i	8.0%*	i	80%*	x
CN1CCN(CCC(=O)Nc2ccccc2)CC1	i	i	i	i	i	x	x	x	x	x	x
Cc1nc2ccccc2n1S(=O)(=O)c1ccc(F)cc1	i	i	i	i	i	x	x	x	x	x	x
COc1c2ccoc2nc2c(OC)c(O)ccc12	i	i	i	i	i	x	x	x	x	x	x
Cc1ccc(C(=O)c2c3ccc(C(F)(F)F)cc3[n+]([O-])n2CCCN)cc1	-8.1*	i	i	i	i	x	x	x	x	76%*	i	TRPC4 spec 2=50%*;TRPC4 spec=-12%*;HEK293 MPD ctr 2-1=i;HEK293 MPD ctr-1=-158%*
O=C(NCCCN1CCOCC1)c1ccc2c(c1)N(Cc1c(F)cccc1Cl)C(=O)CS2	i	i	i	i	i	x	x	x	x	x	x
Cn1cccc1/C=C1\CCC/C(=C\c2cccn2C)C1=O	i	i	35*	i	i	261%*	i	98%*	i	i	66%*
COc1ccc(-c2nnc3sc(C4CCCCC4)nn23)cc1OC	i	i	13*	i	i	144%*	i	40%*	i	i	86%*
CC(C)c1nnc(NC(=O)CCC(=O)Nc2ccc3cn[nH]c3c2)s1	i	i	i	i	i	x	x	x	x	x	x
OC(C#CCN1CCCC1)(c1ccccc1)c1cccc(F)c1 (stereo not given)	-5.5*	i	i	i	i	i	123%*	14%*	32%*	96%*	x
O=C(Nc1cccc(S(=O)(=O)N2CCCCC2)c1)c1c2c(nc3ccccc13)CCN(Cc1ccccc1)C2	-5.3*	i	i	i	i	i	i	i	i	i	i
CCOc1nc2cnccc2n(CC(=O)Nc2cccc(C)c2C)c1=O	i	i	i	i	i	x	x	x	x	x	x
COc1cccc(CNS(=O)(=O)c2cc3c(cc2Cl)NC(=O)CO3)c1	i	i	i	i	i	x	x	x	x	x	x
COc1ccc(-n2c(-c3ccc(Br)cc3)c[n+]3c2CCC3)cc1	-7.2*	i	i	i	i	x	x	x	x	61%*	i	TRPC4 spec 2=76%*;TRPC4 spec=i;HEK293 MPD ctr 2-1=-75%*;HEK293 MPD ctr-1=-192%*
Cc1onc(-c2ccccc2)c1C(=O)NNC(=S)NC(=O)c1ccc(Cl)cc1Cl	-5.8*	i	i	i	375*	96%*	i	36%*	36%*	i	x
O=Nc1c(O)n(Cc2ccccc2)c2ccccc12	i	i	i	i	i	x	x	x	x	x	x
CN(C)/C(Cn1cncn1)=C1/N=C(c2ccccc2)OC1=O	i	i	i	i	i	x	x	x	x	x	x
Cc1ccc(OCCCCCCN2CCNCC2)c(Br)c1	-9*	i	i	i	i	x	x	x	x	70%*	i	TRPC4 spec 2=52%*;TRPC4 spec=1.3%*;HEK293 MPD ctr 2-1=i;HEK293 MPD ctr-1=6.4%*
CCN(CC)CCNC(=O)c1ccc(NC(=O)c2cccc(-n3cnnn3)c2)cc1	i	i	i	i	i	x	x	x	x	x	x
COc1ccc(Nc2cc(C)nc3c(C)cccc23)cc1OC	-5*	i	i	i	i	-145%*	i	-30%*	55%*	44%*	i
CCOC(=O)c1cnc2ccc(OCC)cc2c1NCCCN1CCOCC1	-6.1*	i	i	i	i	i	80%*	21%*	34%*	42%*	i
CCOc1ccc(N2C(=O)CNC2=S)cc1	i	i	i	i	i	x	x	x	x	x	x
